Tests used:
[1] = adults treated with a 5 mg flat dose; cited from earlier work
primary CNS tumor = assay: MR diffusion and permeability perfusion imaging of tumor; format: in vivo, human
[2] = pediatric MTD of 12mg/m^2/day; cited from earlier work
[3] = test system: Plasma VEGF, bFGF, endostatin and IL8 and urine MMPs; assay: Pharmacodynamic biomarkers in plasma and urine; format: in vivo, human; details: baseline vs day 7–14 of cycle 1, or baseline vs end of cycle 2
How it was run: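 Plasma VEGF, bFGF, endostatin and IL8 and urine MMPs were measured by human immunoassays before course 1, once on days 7–14 of course 1, at each MRI scan, and at discontinuation or completion. The fold change was calculated as the later-timepoint value divided by the earlier-timepoint value.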

Phase I dose escalation = format: in vivo

COc1cc2c(Oc3ccc4[nH]c(C)cc4c3F)ncnc2cc1OCCCN1CCCC1 [cediranib, Cediranib]
steady-state systemic exposure (AUC) [1]: 226 ng·h/mL | change in two dimensional mean permeability values (primary CNS tumor; baseline to course 1 day 7–14, p=0.0469): suggested a decrease from baseline | change in 2D permeability and 3D permeability values (primary CNS tumor; baseline to end of course 2, p=0.0078 each): suggested a decrease from baseline | median AUC(0-inf) [2]: 900 ng·h/mL | median Cmax [2]: 67 ng/mL | changes in MMP-9, MMP-9 Dimers or MMP-9/NGAL [3]: No significant changes | MTD (Phase I dose escalation; Stratum II (patients receiving EIACD), maximum dose tested 20mg/m^2/d): not achieved | DLTs identified (Phase I dose escalation; human, in vivo): 8

Source: publication PMC4561207 (Child's nervous system : ChNS : official journal of the …, 2015)
